This is a sample that favours compounds with a hit; in the whole collection about 2.6% have one here.
GSIS activator: primary screen for activators of insulin secretion dependent on glucose, INS-1E cells, GLuc reporter luminescence; INS-1E GLuc reporter insulin secretion, 2-3 h; activation, % at 16.6 µM; hit rate 0.61% among 370,000; AID 743287;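 active = lowest replicate activation of at least 40%, so every replicate reaches that level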;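 note: 0% = median of neutral control wells and 100% = median of IBMX positive control wells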
ERAP1 inh: ERAP1 (human) enzyme inhibition | recombinant ERAP1, Leu-AMC fluorescence, 60 min | Q9NZ08 | hit rate 0.15% among 340,000 | inhibition, % at 10.7 µM;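 active = mean replicate inhibition of at least 30%, or all replicates individually reaching that 30% level; inactive = mean below 30% and not every replicate reaching it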;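 note: 0% = neutral control wells and 100% = L-leucinethiol positive control wells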
CFTR F508del cor: correctors of CFTR F508del function in bronchial epithelial cells; hit rate 0.36% among 350,000; CFBE cells, YFP halide quenching; stimulated with forskolin plus potentiator P3; % fluorescence drop versus neutral controls; activity (quench increase), % at 7.58 µM;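 active = mean added fluorescence quench of at least 8% versus neutral control, with both replicates also reaching 8%; inconclusive = only one of the mean or replicate conditions met; inactive = mean below 8% and not both replicates reaching 8%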;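 note: cells transiently co-express mutant CFTR-F508del with the halide-sensitive YFP; corrector assay measuring rescue of mutant channel to the surface after 24 h compound exposure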
E-selectin induc: induces E-selectin expression in human endothelial cells. AID 686992. P16581. activation, % at 7.58 µM. hit rate 0.37% among 260,000. HUVEC E-selectin immunofluorescence imaging; normalized: neutral wells 0, TNF-alpha wells 100;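 active = mean E-selectin-positive cell signal at least 10% of the positive control, reached in at least 60% of replicates, without over 20% cell loss; inconclusive = no rule given, readout overlaps actives, possibly toxicity-flagged; inactive = the rest, including those meeting only one limit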
Target sequence (P16581 whole entry, looked up): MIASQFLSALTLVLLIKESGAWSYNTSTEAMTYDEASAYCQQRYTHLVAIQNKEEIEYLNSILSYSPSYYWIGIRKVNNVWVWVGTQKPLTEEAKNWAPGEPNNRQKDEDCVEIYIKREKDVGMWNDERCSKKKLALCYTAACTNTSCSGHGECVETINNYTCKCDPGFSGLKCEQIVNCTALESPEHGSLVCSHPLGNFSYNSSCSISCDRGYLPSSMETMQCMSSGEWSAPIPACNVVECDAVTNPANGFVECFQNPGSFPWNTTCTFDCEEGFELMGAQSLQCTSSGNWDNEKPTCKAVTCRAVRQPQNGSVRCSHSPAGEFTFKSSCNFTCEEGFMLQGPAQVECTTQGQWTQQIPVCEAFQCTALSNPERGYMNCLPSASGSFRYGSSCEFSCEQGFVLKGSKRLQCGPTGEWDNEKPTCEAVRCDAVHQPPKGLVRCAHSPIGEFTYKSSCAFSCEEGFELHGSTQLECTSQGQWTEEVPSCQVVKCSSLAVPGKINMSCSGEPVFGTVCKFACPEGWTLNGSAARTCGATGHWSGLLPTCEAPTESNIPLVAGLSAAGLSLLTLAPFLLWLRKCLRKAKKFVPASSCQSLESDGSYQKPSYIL
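System: HUVEC, human umbilical vein endothelial cells; quantity: 3,000 cells/well; buffer or medium: EGM-2 medium, gelatin-coated wells; dosing: single-point compound dose; detection: immunofluorescence imaging; evaluation: % PE-positive cells; benchmarks: TNF-alpha, DMSO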
miR122 inh: inhibitors of miR-122 in Huh7 cells; hit rate 0.3% among 340,000; activation (reporter increase), % at 12.5 µM; Huh7 miR-122 Renilla luciferase sensor, 48 h; neutral wells = 0, positive control = 100;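 active = mean replicate activation score at least 90 and every replicate individually at or above 90; inconclusive = only one of the two criteria met; inactive = neither criterion met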;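 note: higher luciferase means less miR-122 activity so hits act as miR-122 inhibitors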
DENV2 CPE rescue: protects cells from dengue virus 2 cytopathic effect | DENV2-infected cells, cytopathic effect rescue, plate reader | hit rate 1.7% among 350,000 | AID 651640 | CPE inhibition, % at 9.99 µM; in the data active = CPE inhibition above about 20%, passing the limit was not always enough; inconclusive = no clear call, values can overlap the other calls; tested in BHK-21 cells;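 note: 0% = median of neutral control wells and 100% = median of positive control wells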
The depositor's hits bear a star; ? = inconclusive; . = no result shown; ! = not confirmed by another sample; [ ] = remark or other dose.

SMILES	GSIS activator	ERAP1 inh	CFTR F508del cor	E-selectin induc	miR122 inh	DENV2 CPE rescue
C[C@@H]1CN([C@@H](C)CO)C(=O)Cc2cc(N(C)C)ccc2O[C@@H]1CN(C)Cc1ccc(C(=O)O)cc1	2	-3	0	0	-10[16.7 µM]	33*
CCCCn1c(=O)[nH]c(=O)c2c1nc(-c1ccc(OC)c(Br)c1)n2CC(C)C	-13	2	0	.	-12	-2
C[C@H]1C=C(C(=O)N2CCN(Cc3ccc4c(c3)OCO4)CC2)O[C@@H](OCc2ccc(CO)cc2)C1	0	-2	0	0	.	24*!
c1ccc2c(c1)CCCC2C1=NCCN1 (stereo unspecified)	.	-3	3	1	-4	-2
CN(C)C(=O)c1cccc(-c2ccc([C@H]3[C@H]4CN(C(=O)CC5CC5)CC(=O)N4[C@H]3CO)cc2)c1	4	1	-2	0	.	21*
COc1ccc(CNC(=O)OC2CC3CC2[C@H]2CCCCN2C3=O)cc1 (stereo partly specified)	9	.	-2	0	.	-3
C[C@H]1CN([C@@H](C)CO)C(=O)c2cc(NC(=O)Cn3cnnn3)ccc2O[C@@H]1CN(C)Cc1ccc2c(c1)OCO2	25	2	0	38*	26[16.7 µM]	0
COC(=O)C1=C(C)N(Cc2ccco2)C(=O)N[C@@H]1c1ccccc1	9	2	0	0	.	-1
COc1cccc(CNC(=O)c2cc3c(c(-c4cccc(-c5cccc(C#N)c5)c4)n2)[C@H](CCO)N(S(=O)C(C)(C)C)C3)c1 (stereo partly specified)	1	-3	4	49*	-9	1
ClCCCc1cn(C[C@H]2CC[C@@H]([C@@H]3CC[C@H](Cn4cc(CCCCl)nn4)O3)O2)nn1	-4	-1	-1	0	7	22*
Cc1ccc(C=C2SC(=S)N(CCCC(=O)Nc3cccc(C(=O)O)c3)C2=O)cc1	-25	.	-2	1	1	-3
CCc1cccc(C)c1NC(=O)c1cc(=O)[nH]c2ccc(S(=O)(=O)N3CCOCC3)cc12	15	95*	-3	3	-2	1
O=C(c1cccnc1)N1CC(=O)N2[C@H](CO)[C@H](c3ccc(C#CCC4CCCC4)cc3)[C@@H]2C1	-12	-3	-1	0	.	-5
CN(C)CC(=O)Nc1ccc2c(c1)[C@H]1C[C@@H](CC(=O)NCc3ccccc3)O[C@@H](CO)[C@H]1O2	17	0	-4	0	-5[16.7 µM]	-12
CC(C)NC(=O)Nc1ccc2c(c1)C(=O)N([C@H](C)CO)C[C@@H](C)[C@H](CN(C)Cc1ccc(C(=O)O)cc1)OCCCC[C@H](C)O2	22	-1	-1	0	-2[16.7 µM]	2
CC(=O)C1=C(O)C(=O)N(CCc2ccccc2)C1c1ccccc1[N+](=O)[O-] (stereo unspecified)	6	0	0	.	.	31*
O=C(COc1ccccc1)Nc1ccc(Cl)c(-c2nc3ncccc3o2)c1	.	.	.	.	6	.
CC(C)NC(=O)N(C)C[C@H]1Oc2c(NS(=O)(=O)c3ccccc3)cccc2C(=O)N([C@@H](C)CO)C[C@@H]1C	17	2	-3	10	11[16.7 µM]	?
O=C(Cc1ccncc1)NCC[C@@H]1CC[C@@H](NC(=O)C2CCCCC2)[C@@H](CO)O1	-3	-1	-2	0	.	-4
Cc1ccc(NC(=O)C(=O)NCC2CCCN2S(=O)(=O)c2cccs2)cc1 (stereo unspecified)	-11	2	-1	0	4	38*
CCCCNC(=O)c1ccc(NS(=O)(=O)c2ccc3[nH]c(=O)[nH]c3c2)cc1	12	-2	3	0	-5	23*
C[C@@H]1CN([C@@H](C)CO)C(=O)Cc2cc(NC(=O)Nc3ccccc3)ccc2O[C@@H]1CN(C)C(=O)NC1CCCCC1	-8	-3	-3	0	-3[16.7 µM]	?
O=C(Cc1ccncc1)NCC[C@H]1CC[C@H](NC(=O)C2CCC2)[C@@H](CO)O1	11	-2	-2	0	.	10
CCC(=O)N1CC2(C1)[C@H](c1ccc(-c3ccc(C)cc3)cc1)[C@@H](CO)N2S(=O)(=O)CC	2	3	0	0	.	8
O=C(Cc1cccc(C(F)(F)F)c1)Nc1ccc(S(=O)(=O)N2CCCC2)cc1	-39	2	0	1	33	79*
SMILES	GSIS activator	ERAP1 inh	CFTR F508del cor	E-selectin induc	miR122 inh	DENV2 CPE rescue
NC(CCc1ccccc1)c1csc(Nc2ccc(C(F)(F)F)cn2)n1 (stereo unspecified)	308*	-7	1	0	3	?
NC(=S)NN=C1CCC(C2CCCCC2)CC1 (stereo unspecified)	18	-1	5	0	.	-8
Cc1ccc2nc(N3CCN(C(=O)CCC(=O)O)CC3)nc(-c3ccccc3)c2c1	5	4	-2	.	11	9
COc1ccc(S(=O)(=O)N(C)C[C@H]2OCCCC[C@H](C)Oc3ccc(NC(=O)Nc4c(C)noc4C)cc3C(=O)N([C@@H](C)CO)C[C@H]2C)cc1	15	2	-1	0	-1[16.7 µM]	16
CC(=O)N(C)C[C@H]1Oc2ncc(C#CC(C)(C)O)cc2C(=O)N([C@@H](C)CO)C[C@@H]1C	11	2	1	0	-2[16.7 µM]	30*
O=C1N2CCCCC1(c1ccccc1)CCCC2	.	3	3	.	.	40*
CCC(=O)N1C[C@@H](C)[C@H](OC)CN(C)C(=O)c2ccc(NC(=O)Nc3ccc(Cl)cc3)cc2OC[C@@H]1C	-20	.	3	1	.	-2
COCCn1c(-c2ccc3ccccc3c2)nc2c1c(=O)[nH]c(=O)n2CC(C)C	48*	0	0	16	.	2
COc1ccc(Br)cc1CN1CCC(N2CCCC2)CC1	29	2	0	0	1	25*
CN1CCN(C(=O)c2cc3c(c(-c4cccc(Br)c4)n2)[C@@H](CCO)N(S(=O)C(C)(C)C)C3)CC1 (stereo partly specified)	-11	-1	1	0	-2	8
COc1ccc2c3c([nH]c2c1)[C@@H](CO)N(C(=O)NC(C)C)CC31CN(C(=O)NC2CCCC2)C1	8	.	.	.	.	.
C[C@H](CO)N1C[C@H](C)[C@H](CN(C)C(=O)c2ccccn2)Oc2cc(C#Cc3ccccc3)ccc2S1(=O)=O	-12	1	-2	0	5[16.7 µM]	-2
C[C@@H]1CCCCO[C@@H](CN(C)C)[C@H](C)CN([C@H](C)CO)C(=O)c2cc(NS(=O)(=O)c3cn(C)cn3)ccc2O1	7	1	3	0	0[16.7 µM]	0
OC[C@@H]1[C@H](c2ccc(-c3cccc(F)c3)cc2)[C@@H]2CN(CCC(F)(F)F)CCCCN12	-16	-2	0	0	18[16.7 µM]	41*
CCOc1ccccc1N1CCN(C(=O)c2cc3ccccc3cc2OC)CC1	-49	-1	17*	2	130*	-8
CCN(CC(=O)Nc1ccccc1C(F)(F)F)C(=O)Cn1c(=O)cnc2ccccc21	5	32*	1	0	5	0
O=C(OCc1c(F)cccc1Cl)c1cc([N+](=O)[O-])ccc1N1CCOCC1	8	-2	4	-2	0	68*
CCCC(=O)N1CC2(CCN(C(=O)Nc3cccc(F)c3)CC2)c2c(n(C)c3cc(OC)ccc23)[C@@H]1CO	-22	.	-1	0	.	13

Screens (PubChem)
